This is an account of results in ChEMBL document CHEMBL1157958, “Phenolic compounds from the roots of Lindera fruticosa” (J Nat Prod, 2006).

Assay [1] in a line: Antioxidant activity assessed as inhibition of LDL oxidation. The class given is functional. The gist of the method:
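LDL oxidation inhibition, run by a literature method with slight modifications. IC50 in µM; data are mean ± standard deviation of three replicates.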

In assay [2] the target is T1, Sterol O-acyltransferase 1 (Homo sapiens) (UniProt P35610).
T1 sequence (whole entry): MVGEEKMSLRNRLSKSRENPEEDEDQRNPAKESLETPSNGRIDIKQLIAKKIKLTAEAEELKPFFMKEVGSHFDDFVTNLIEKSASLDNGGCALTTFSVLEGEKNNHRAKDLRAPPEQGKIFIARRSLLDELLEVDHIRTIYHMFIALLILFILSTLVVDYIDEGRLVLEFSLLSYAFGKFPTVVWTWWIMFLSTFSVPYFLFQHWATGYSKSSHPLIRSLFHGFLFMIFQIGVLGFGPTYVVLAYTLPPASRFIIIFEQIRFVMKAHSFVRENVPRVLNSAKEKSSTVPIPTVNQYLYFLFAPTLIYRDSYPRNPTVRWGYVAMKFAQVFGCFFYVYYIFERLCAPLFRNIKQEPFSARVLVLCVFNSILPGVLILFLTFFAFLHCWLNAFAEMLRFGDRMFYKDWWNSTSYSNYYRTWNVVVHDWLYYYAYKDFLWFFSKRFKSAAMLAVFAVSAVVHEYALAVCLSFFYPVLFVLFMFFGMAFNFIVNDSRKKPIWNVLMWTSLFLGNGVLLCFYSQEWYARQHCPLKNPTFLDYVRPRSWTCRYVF
The experiment in a line: Inhibition of human ACAT1 at 0.4 mM. The gist of the method: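 Human ACAT-1 inhibition, run by the Brecher and Chan method with slight modifications. Test concentration 0.4 mM; read-out is percent inhibition; data are mean ± standard deviation of three replicates.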

As to `CC(C)(Sc1cc(C(C)(C)C)c(O)c(C(C)(C)C)c1)Sc1cc(C(C)(C)C)c(O)c(C(C)(C)C)c1` [PROBUCOL], in assay [1], the IC50 amounted to 4.3 µM.

With `COc1c(C(=O)c2ccccc2)ccc2c1OCO2`, the inhibition in assay [2] is 54%. In assay [1], the IC50 was found to be 524 µM.

Regarding `COc1c([C@@H](O)c2ccccc2)ccc2c1OCO2`, the inhibition in assay [2] turned out to be 31%. Further, the IC50 in assay [1] amounted to 192 µM.

Turning to `COc1cccc(O)c1C(=O)OCc1ccccc1`, the inhibition in assay [2] turned out to be 46%. Besides, the IC50 in assay [1] came to 478 µM.

Take `COc1cc(OC)cc(-c2ccccc2)c1`: in assay [2], the inhibition worked out at 43%. Moreover, the IC50 in assay [1] came to 48.1 µM.

In the case of `COc1c(O)ccc2oc3c(O)cc(O)cc3c(=O)c12`, the inhibition in assay [2] was 7%. Also, in assay [1], the IC50 is 25.5 µM.

`O=c1c2cc(O)ccc2oc2cccc(O)c12` had an inhibition in assay [2] of 31%. Moreover, the IC50 in assay [1] came out at 386 µM.

In assay [2], `COc1cc(O)cc(-c2ccccc2)c1` returned an inhibition of 30%. For the same compound, the IC50 in assay [1] was found to be 15.5 µM.

One may read the IC50 as the concentration that inhibits the measured activity by half. As a reminder, the inhibition is the relative decrease from the control value, in per cent.
